Key:
Trypanosoma cruzi [1] = experiment: Antitrypanosomal activity against epimastigote stage of Trypanosoma cruzi Y after 96 hrs by hemocytometry; assay type: functional, organism-based
In short: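 Log-phase parasites (promastigotes 3-day, Warren's medium + 10% FBS, 25°C; epimastigotes 4-day, LIT + 10% FBS, 28°C) seeded at 1 × 10^6 cells/mL with compound (0.1-100 µM; DMSO ≤1%). Promastigotes read at 72 h, epimastigotes at 96 h, by hemocytometer counting. IC50 by nonlinear regression.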

Leishmania amazonensis = experiment: Antileishmanial activity against promastigote stage of Leishmania amazonensis WHOM/BR/75/JOSEFA after 72 hrs by hemocytometry; assay type: functional, organism-based
[2] = Selectivity ratio of CC50 for monkey LLC-MK2 cells to IC50 for epimastigote stage of epimastigote stage of Trypanosoma cruzi Y
[3] = Selectivity ratio of CC50 for mouse J774A1 cells to IC50 for promastigote stage of Leishmania amazonensis WHOM/BR/75/JOSEFA; assay type: ADME, cell-based, J774.A1; settings: read-out: Ratio CC50/IC50
[4] = Selectivity ratio of CC50 to IC50 for promastigote stage of Leishmania amazonensis WHOM/BR/75/JOSEFA; design: reference not given here
[5] = Selectivity ratio of CC50 for monkey LLC-MK2 cells to IC50 for epimastigote stage of epimastigote stage of Trypanosoma cruzi Y; assay type: ADME, cell-based; settings: read-out: Ratio CC50/IC50
Trypanosoma cruzi [6] = experiment: Antitrypanosomal activity against trypomastigote stage of Trypanosoma cruzi Y infected in monkey LLC-MK2 cells after 96 hrs by Pizzi-Brener method; assay type: functional, organism-based

| Structure (SMILES) | IC50 (Trypanosoma cruzi [1]) [µM] | IC50 (Leishmania amazonensis) [µM] | EC50 (Trypanosoma cruzi [6]) [µM] | selectivity ratio [2] | selectivity ratio [3] | selectivity ratio [4] | selectivity ratio [5] |
| --- | --- | --- | --- | --- | --- | --- | --- |
| COc1ccc(-c2nc3ccccc3nc2-c2ccccc2)cc1 | 21.5 | 12.8 | – | – | – | – | – |
| c1ccc(-c2nc3ccccc3nc2-c2ccccc2)cc1 | > 100 | 21.1 | – | – | – | – | – |
| CSC(=C[N+](=O)[O-])SC | 10.8 | 29.6 | > 50 | 18.3 | 6 | 6 | 18.3 |
| COc1cccc(N/C(=C\[N+](=O)[O-])SC)c1 | 32 | 27.9 | – | – | – | – | – |
| CS/C(=C/[N+](=O)[O-])Nc1ccccc1 | 11.4 | 24.1 | – | – | – | – | – |
| CS/C(=C/[N+](=O)[O-])Nc1ccc(O)cc1 | 67.3 | 41.5 | – | – | – | – | – |
| CS/C(=C/[N+](=O)[O-])NC1CCCCC1 | 70.1 | 21.9 | – | – | – | – | – |
| CS/C(=C/[N+](=O)[O-])Nc1ccc(F)cc1 | 19.7 | 19.7 | – | – | – | – | – |
| CSc1nc2ccc(Br)cc2nc1Cl | 47.8 | 57.9 | > 50 | 9.2 | 7.4 | 7.4 | 9.2 |
| Cc1ccc(-c2nc3cc(Cl)ccc3nc2-c2ccccc2)cc1 | 36 | 24.3 | – | – | – | – | – |
| COc1ccc(-c2nc3ccc(Cl)cc3nc2-c2ccccc2)cc1 | 43.8 | 31.5 | > 50 | 6.5 | 9.5 | 9.5 | 6.5 |
| Clc1ccc2nc(-c3ccccc3)c(-c3ccccc3)nc2c1 | 42.7 | 28.1 | > 50 | 6.1 | 6.6 | 6.6 | 6.1 |
| Clc1cc2nc(-c3ccccc3)c(-c3ccccc3)nc2cc1Cl | 54 | 5.3 | > 50 | 8.7 | 38.5 | 38.5 | 8.7 |
| Cc1ccc(-c2nc3cc(Cl)c(Cl)cc3nc2-c2ccccc2)cc1 | 83.4 | 22.2 | > 50 | 1.3 | 3.2 | 3.2 | 1.3 |
| CCCCNc1nc2ccc(OC)cc2nc1SC | 86.7 | 35.2 | > 50 | 3.1 | 2.1 | 2.1 | 3.1 |
| COc1ccc2nc(NCCO)c(SC)nc2c1 | > 100 | 82.9 | > 50 | – | 5 | 5 | – |
| CCCCNc1nc2ccccc2nc1SC | 93.1 | 75.9 | > 50 | 1.2 | 1.9 | 1.9 | 1.2 |
| CSc1nc2ccccc2nc1NCCO | > 100 | 96.2 | > 50 | – | 2.9 | 2.9 | – |
| COc1ccc2nc(NC3CCCCC3)c(SC)nc2c1 | 30.5 | 29.8 | > 50 | 8.5 | 1.2 | 1.2 | 8.5 |
| CCCCNc1nc2cc(OC)ccc2nc1SC | 69.2 | 30.2 | > 50 | 1.1 | 3.5 | 3.5 | 1.1 |
| CSc1nc2ccc(Br)cc2nc1NCCO | > 100 | > 100 | > 50 | – | – | – | – |
| COc1ccc2nc(N(C)C)c(S(C)(=O)=O)nc2c1 | 25.2 | 35.9 | > 50 | 6.8 | 4.5 | 4.5 | 6.8 |
| COc1ccc2nc(S(C)(=O)=O)c(NCCO)nc2c1 | 90.9 | 69.2 | > 50 | 2.6 | 3.7 | 3.7 | 2.6 |

Further lines, with some results ahead:

| IC50 (Trypanosoma cruzi [1]) [µM] | IC50 (Leishmania amazonensis) [µM] | EC50 (Trypanosoma cruzi [6]) [µM] | Structure (SMILES) | selectivity ratio [2] | selectivity ratio [3] | selectivity ratio [4] | selectivity ratio [5] |
| --- | --- | --- | --- | --- | --- | --- | --- |
| 35.7 | 8.9 | – | Cc1ccc(-c2nc3ccccc3nc2-c2ccccc2)cc1 | – | – | – | – |
| 39 | 28.7 | – | COc1ccc(N/C(=C\[N+](=O)[O-])SC)cc1 | – | – | – | – |
| 61.9 | 42.3 | – | CS/C(=C/[N+](=O)[O-])Nc1ccc2c(c1)OCCO2 | – | – | – | – |
| 20.4 | 33 | – | CS/C(=C/[N+](=O)[O-])Nc1ccc(Br)cc1 | – | – | – | – |
| > 100 | 73.6 | > 50 | CS/C(=C/[N+](=O)[O-])NCCCCO | – | 11.1 | 11.1 | – |
| 90.1 | > 100 | > 50 | CS/C(=C/[N+](=O)[O-])NCCCO | 9.6 | – | – | 9.6 |
| 25.8 | 21.3 | > 50 | CS/C(=C/[N+](=O)[O-])Nc1ccc(Cl)cc1 | 7.3 | 6.9 | 6.9 | 7.3 |
| 38.7 | 93.6 | > 50 | COc1ccc2nc(Cl)c(SC)nc2c1 | 19.3 | 9.8 | 9.8 | 19.3 |
| 52.9 | 74.1 | > 50 | CSc1nc2ccccc2nc1Cl | 8.1 | 13.5 | 13.5 | 8.1 |
| > 100 | > 100 | > 50 | COc1ccc2nc(SC)c(Cl)nc2c1 | – | – | – | – |
| 39.4 | 45.3 | > 50 | CSc1nc2ccc(Cl)cc2nc1Cl | 16.1 | 22.1 | 22.1 | 16.1 |
| > 100 | > 100 | – | COc1ccc2nc(-c3ccccc3)c(SC)nc2c1 | – | – | – | – |
| > 100 | > 100 | – | CSc1nc2ccccc2nc1-c1ccccc1 | – | – | – | – |
| > 100 | 40.5 | – | COc1ccc(-c2nc3cc(OC)ccc3nc2-c2ccccc2)cc1 | – | – | – | – |
| 40.3 | 6.2 | > 50 | c1ccc(-c2nc3ccccc3nc2-c2ccc(OCCN3CCOCC3)cc2)cc1 | 4.6 | 8.7 | 8.7 | 4.6 |
| 39.2 | 5.7 | > 50 | Oc1ccc(-c2nc3ccccc3nc2-c2ccc(OCCN3CCCCC3)cc2)cc1 | 1 | 8.2 | 8.2 | 1 |
| 83.6 | 42.8 | > 50 | COc1ccc2nc(N(C)C)c(SC)nc2c1 | 6.2 | 5.9 | 5.9 | 6.2 |
| > 100 | > 100 | > 50 | COc1ccc2nc(SC)c(NCCO)nc2c1 | – | – | – | – |
| 41 | 21.5 | > 50 | COc1ccc2nc(SC)c(NC3CCCCC3)nc2c1 | – | 2.4 | – | 1.8 |
| 95.7 | 26.9 | > 50 | COc1ccc2nc(SC)c(NCC(C)C)nc2c1 | 0.7 | 4.7 | 4.7 | 0.7 |
| 79.6 | 27.1 | > 50 | COc1ccc2nc(SC)c(NCCC(C)C)nc2c1 | 0.7 | 3.3 | 3.3 | 0.7 |
| 41.8 | 25.2 | > 50 | CCCCNc1nc2cc(Br)ccc2nc1SC | 0.9 | 5.1 | 5.1 | 0.9 |
| 69.9 | 27.6 | > 50 | COc1ccc2nc(NCC(C)C)c(SC)nc2c1 | 1 | 6.7 | 6.7 | 1 |
| 63.6 | 24.4 | > 50 | CCCCNc1nc2cc(Cl)ccc2nc1SC | 1 | 4.6 | 4.6 | 1 |
| 52.3 | > 100 | > 50 | CSc1nc2ccc(Cl)cc2nc1NC1CCCCC1 | 4.8 | – | – | 4.8 |
| 66.8 | > 100 | > 50 | CCCCNc1nc2cc(OC)ccc2nc1-c1ccccc1 | 12.5 | – | – | 12.5 |
| > 100 | 72.8 | > 50 | COc1ccc2nc(-c3ccccc3)c(NCCO)nc2c1 | – | 4.8 | 4.8 | – |
| 47.6 | 50.3 | > 50 | COc1ccc2nc(-c3ccccc3)c(NCCN3CCCCC3)nc2c1 | 3.8 | 0.9 | 0.9 | 3.8 |

Source: ChEMBL document CHEMBL3396970, “Synthesis and biological evaluation of novel 2,3-disubstituted quinoxaline derivatives as antileishmanial and antitrypanosomal agents” (Eur J Med Chem, 2015)
